TRPC6 activator – mouse TRPC6 channel activation. Q61143. HEK293-TRPC6 membrane potential dye fluorescence; hits give high values. B-score at 10 µM. 310,000 tested, 0.13% active;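 active means B-score of the integrated fluorescence ratio above library mean plus 3 SD, and starting fluorescence ratio within library mean plus 5 SD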;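 further: higher score means more depolarization so channel activation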
TRPC4 act – TRPC4 (mouse) channel activation | B-score at 10 µM | Q9QUQ5 | 310,000 tested, 0.49% active | HEK293 TRPC4beta/mu-opioid, Fluo4 calcium fluorescence; hits give high values | AID 2237;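 active means B-score above 5 SD of library B-scores, and initial fluorescence ratio not above library mean plus 5 SD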;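 further: positive B-score marks a calcium rise read as TRPC4 activation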
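Assay system: HEK293 cells stably co-expressing mouse TRPC4beta and mu-opioid receptor / Timing: Fluo4 dye loading 45 min at room temperature, 110 s recording / Signal: Fluo4 calcium-sensitive dye fluorescence, kinetic, 1 Hz baseline / Read-out: integrated baseline-normalised fluorescence ratio, converted to per-well B score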
TRPC6 inhibitor – blocks the mouse TRPC6 cation channel. Q61143. HEK293-TRPC6, membrane potential dye, ACh-evoked depolarization; hits give low values. B-score at 10 µM. 310,000 tested, 1.1% active;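 active means B-score under library mean minus 3 SD, initial fluorescence not abnormally high, positive integrated signal ratio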;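 further: B-score derived from integrated fluorescence ratio over the kinetic read; more negative B-score means stronger inhibition of depolarization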
TRPC4 PAM – TRPC4 (mouse) allosteric potentiation | HEK293 TRPC4beta/mu-opioid, DAMGO EC20, Fluo-4 Ca2+ flux; hits give high values | B-score at 10 µM | 310,000 tested, 0.42% active | AID 2227;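 active means B-score of calcium response area above 5 SD of library B-scores, with initial fluorescence ratio within 5 SD of library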;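 further: B-score of integrated fluorescence ratio over time as area under calcium response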
TRPC4 block – TRPC4 (mouse) channel inhibition; AID 2247; B-score at 10 µM; 300,000 tested, 0.39% active; HEK293 TRPC4beta/mu-opioid, DAMGO-evoked Fluo4 calcium flux; hits give low values;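 active means B-score over 3 SD under the library average, no early fluorescence shift, positive overall ratio signal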
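Assay system: TRPC4beta/mu-opioid receptor HEK293 cell line; compound dosing: single concentration per test compound; detection: Fluo4 Ca2+ flux fluorescence; evaluation: per-well B score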
Numbers without * were called inactive; i = inactive. Compounds with a hit are over-represented: about 2.3% of the library has one in this group of screens.

SMILES	TRPC6 activator	TRPC4 act	TRPC6 inhibitor	TRPC4 PAM	TRPC4 block
COc1ccccc1N1CCN(C(c2ccccn2)c2nnnn2C2CCCCC2)CC1 (stereo not given)	i	74*	i	i	i
CCOc1ccc2c(c1)sc(N)[n+]2Cc1cc(C)cc2cccnc12	i	i	i	i	-7*
CCCn1c(CN2CCN(c3cccc(Cl)c3)CC2)nc2c1c(=O)n(C)c(=O)n2C	i	i	i	12*	i
CC(C)(C)C(=O)Nc1cc2c3c(c1)CCC(=O)N3CCC2	i	i	i	i	i
CC(=O)N1c2ccccc2C(C)(c2ccccc2)CC1(C)C (stereo not given)	i	i	i	i	-6*
COC(=O)c1ccc(NC(=O)CSc2nncn2-c2ccccn2)cc1	i	i	i	i	i
CCOC(=O)C1(CC2CC2)CCN(Cc2cnc(-c3ccccc3C)nc2)CC1	i	118*	i	i	i
COC(=O)CSc1nnc(CNS(=O)(=O)c2ccc(Br)cc2)n1C	i	i	i	i	-6*
O=C(Cc1ccccc1[N+](=O)[O-])OCc1cccc([N+](=O)[O-])c1	i	i	i	i	-6*
CC(C)(Oc1ccc(Cl)cc1)C(=O)Nc1ccc(S(=O)(=O)Nc2ncccn2)cc1	i	i	i	i	i
Cc1cccc(CCN(C(=O)c2snc(C(N)=O)c2N)C(C(=O)NCC2CCCO2)c2ccc(F)cc2)c1 (stereo not given)	i	i	i	i	-7*
Cc1ccc(NC2CCCN(C(=O)CCCN3CCCCC3=O)C2)cc1C (stereo not given)	i	i	i	i	i
COc1ccc2c(c1)sc(N)[n+]2Cc1cc(C)cc2cccnc12	i	i	i	i	-5*
CCOC(=O)N1CCC(N2CCN(Cc3ccccc3)C(CCO)C2)CC1 (stereo not given)	i	i	i	i	i
OCCN(CCO)c1ncnc2c1sc1nc(N3CCOCC3)c3c(c12)CCCC3	i	i	i	15*	i
CCN(CC)CCN(C(=O)CN1C(=O)c2ccccc2C1=O)c1nc2cc3c(cc2s1)OCO3	i	i	-8.7*	i	i
O=C(CNC(=O)C1COc2ccccc2O1)N/N=C\c1ccc(Cl)cc1 (stereo not given)	i	i	i	i	i
Cc1ccc(C(=O)NC(=S)Nc2c(C)ccc3nsnc23)cc1	i	i	i	i	-5*
Cc1nc([N+](=O)[O-])c(Br)n1Cc1ccc(Cl)c(Cl)c1	i	i	i	i	i
O=C(NCC1CCCN1S(=O)(=O)c1cccs1)c1cccc(Cl)c1 (stereo not given)	i	i	i	i	i
O=C(COC(=O)c1ccccc1C(=O)c1ccc(Cl)cc1)NCCc1ccccc1	i	i	i	14*	i
CCN(CC)CCN(Cc1cc2ccc(C)cc2[nH]c1=O)C(=S)Nc1ccccc1C(=O)OC	i	i	i	i	-6*
CN1c2cccc3cccc(c23)N(C)C1(C)C	i	i	i	i	i
O=C1S/C(=C/c2ccccc2F)C(=O)N1CCN=C1NS(=O)(=O)c2ccccc21	i	i	i	i	i
COCCOC(=O)c1c(N)n(CCCN2CCOCC2)c2nc3ccccc3nc12	i	i	i	i	i
SMILES	TRPC6 activator	TRPC4 act	TRPC6 inhibitor	TRPC4 PAM	TRPC4 block
Cc1ccc(OCc2cc(C(=O)N(C)CCc3nc4ccccc4[nH]3)no2)cc1C	i	i	i	i	-6*
Cc1ccc(Cl)c(OCCN2CCCC(C)C2)c1 (stereo not given)	i	i	i	34*	i
Cc1cccc(NC(=S)NCC(c2cccnc2)N(C)C)c1 (stereo not given)	i	103*	i	i	i
N=c1c2c(-c3ccccc3)c(-c3ccccc3)n(Cc3ccco3)c2ncn1Cc1ccco1	i	46*	i	i	i
c1ccc2cc(OCCCn3ccnc3)ccc2c1	i	53*	i	11*	i
CC1(C)CC(=O)C(C(C2=C(O)CC(C)(C)CC2=O)c2ccc(Br)s2)C(=O)C1 (stereo not given)	i	i	i	10*	i
Cc1cc(NC(=O)CSCC(=O)Nc2ccc(Cl)c(C(F)(F)F)c2)no1	i	i	i	i	-5*
CCOC(=O)c1cnc2c(Cl)cc(Cl)cc2c1NCCOCCO	i	i	i	i	i
COc1ccc(OCCCC(=O)Nc2nccs2)cc1	i	i	i	i	i
CN(CC1CCCO1)S(=O)(=O)c1ccc(C(=O)Nc2nnc(-c3ccccc3)o2)cc1 (stereo not given)	i	i	i	i	i
CCn1cc(CN2CCC(n3nccc3NC(=O)CCCc3ccccc3)CC2)cn1	i	43*	i	i	-7*
COc1ccc(CCC(C)NCC2CCCCC2)cc1 (stereo not given)	i	i	i	i	-7*
CCNc1nc(OC)nc(SCC(=O)Nc2ccccc2)n1	i	i	i	i	i
CN(/N=C/c1ccc(N(C)C)cc1)C1=NS(=O)(=O)c2ccccc21	i	i	i	i	i
Clc1ccccc1OCCCCn1ccnc1	i	i	i	i	i
CCCCNC(=O)C1CCCN(S(=O)(=O)c2c(C)noc2/C=C/c2cccs2)C1 (stereo not given)	i	i	i	i	i
COc1ccc(CN2CCCCCC2)cc1Br	i	i	i	i	i
CCc1ccc2nc(N=C(N)N)nc(C)c2c1	i	i	i	i	-8*
Nc1nonc1OCCN1CCN(c2ccc([N+](=O)[O-])c3cccnc23)CC1	i	93*	i	23*	i
COc1ccc(-c2nn(-c3ccccc3C)cc2CNC(C)Cn2cncn2)cc1F (stereo not given)	i	i	i	i	i
CC1CN(C)C(C)c2c1oc1ccc([N+](=O)[O-])cc21 (stereo not given)	i	115*	i	i	i
CC1CCC(C(=O)NC(C(=O)Nc2ccccn2)C(C)C)CC1 (stereo not given)	i	i	i	i	i
O=C(NCCCCc1ccccc1)C1CC(c2cc(C(F)(F)F)cc(C(F)(F)F)c2)=NO1 (stereo not given)	i	i	i	i	i
CS(=O)(=O)c1ccc(CNC(=O)C2(C(F)(F)F)C/C(=C\Cc3ccccc3)CCCO2)cc1 (stereo not given)	i	i	i	i	i

Screening data deposited in PubChem by Johns Hopkins Ion Channel Center.
